Results: ChEMBL document CHEMBL3576859, “Novel benzamide-based histamine h3 receptor antagonists: the identification of two candidates for clinical development” (ACS Med Chem Lett, 2015)
Activity calls are given as the source filed them. The calls are words filed in the database; no cut-off is given here.

How the values were obtained:
Homo sapiens [1] = species: Homo sapiens; experiment: Ex vivo histamine H3 receptor occupancy in human assessed as plasma concentration required to cause maximal receptor occupancy; format: functional
[2] = Apparent permeability across apical to basolateral side in human Caco2 cells at 10 uM after 60 mins by LC/MS/MS analysis; format: ADME, cell-based; details: Caco-2
Method in brief: (§1)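 Caco-2 monolayer permeability measured in both directions, apical-to-basolateral and basolateral-to-apical. Reported as P_app (×10−⁶ cm/s), given as A−B/B−A pairs.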

[3] = Metabolic stability in Sprague-Dawley rat liver microsomes assessed as compound remaining at 1 uM after 15 mins; format: ADME; details: read-out: Stability
Method in brief: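 Rat liver microsomes incubated with compound for 15 min. Stability expressed as percent of parent remaining.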

Rattus norvegicus [4] = species: Rattus norvegicus; experiment: Toxicity in rat assessed as phospholipidosis; format: organism-based; details: in vivo
[5] = Half life in human; format: ADME, organism-based; details: in vivo
Method in brief: (§2)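 Humans given single oral doses. Time to peak plasma concentration and mean t1/2 were determined across the dose range (10–400 mg).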

Rattus norvegicus [6] = species: Rattus norvegicus; experiment: Toxicity in rat assessed as phospholipidosis; details: in vivo
Rattus norvegicus [7] = experiment: Ex vivo histamine H3 receptor occupancy in Sprague-Dawley rat striatum at 10 mg/kg, sc by autoradiographic analysis; format: functional
Method in brief: (§3)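 Ex vivo H3 receptor occupancy measured after 10 mg/kg subcutaneous dosing in rats. Plasma Cmax was determined in parallel.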

[8] = Drug uptake in Sprague-Dawley rat brain at 3 mg/kg, po measured at 1 hr; format: ADME, organism-based; details: read-out: Drug uptake
Method in brief: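 Rats dosed orally at 3 mg/kg. Brain drug concentration (μM) measured at 1 h post-dose.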

[9] = Inhibition of CYP450 in human liver microsomes; format: ADME
[10] = molecular target: Voltage-gated inwardly rectifying potassium channel KCNH2 (Homo sapiens, UniProt Q12809); experiment: Displacement of [3H]-astemizole from human ERG expressed in HEK293 cells after 60 mins by scintillation counting analysis; format: cell-based
Sequence of Voltage-gated inwardly rectifying potassium channel KCNH2 (Q12809 whole entry): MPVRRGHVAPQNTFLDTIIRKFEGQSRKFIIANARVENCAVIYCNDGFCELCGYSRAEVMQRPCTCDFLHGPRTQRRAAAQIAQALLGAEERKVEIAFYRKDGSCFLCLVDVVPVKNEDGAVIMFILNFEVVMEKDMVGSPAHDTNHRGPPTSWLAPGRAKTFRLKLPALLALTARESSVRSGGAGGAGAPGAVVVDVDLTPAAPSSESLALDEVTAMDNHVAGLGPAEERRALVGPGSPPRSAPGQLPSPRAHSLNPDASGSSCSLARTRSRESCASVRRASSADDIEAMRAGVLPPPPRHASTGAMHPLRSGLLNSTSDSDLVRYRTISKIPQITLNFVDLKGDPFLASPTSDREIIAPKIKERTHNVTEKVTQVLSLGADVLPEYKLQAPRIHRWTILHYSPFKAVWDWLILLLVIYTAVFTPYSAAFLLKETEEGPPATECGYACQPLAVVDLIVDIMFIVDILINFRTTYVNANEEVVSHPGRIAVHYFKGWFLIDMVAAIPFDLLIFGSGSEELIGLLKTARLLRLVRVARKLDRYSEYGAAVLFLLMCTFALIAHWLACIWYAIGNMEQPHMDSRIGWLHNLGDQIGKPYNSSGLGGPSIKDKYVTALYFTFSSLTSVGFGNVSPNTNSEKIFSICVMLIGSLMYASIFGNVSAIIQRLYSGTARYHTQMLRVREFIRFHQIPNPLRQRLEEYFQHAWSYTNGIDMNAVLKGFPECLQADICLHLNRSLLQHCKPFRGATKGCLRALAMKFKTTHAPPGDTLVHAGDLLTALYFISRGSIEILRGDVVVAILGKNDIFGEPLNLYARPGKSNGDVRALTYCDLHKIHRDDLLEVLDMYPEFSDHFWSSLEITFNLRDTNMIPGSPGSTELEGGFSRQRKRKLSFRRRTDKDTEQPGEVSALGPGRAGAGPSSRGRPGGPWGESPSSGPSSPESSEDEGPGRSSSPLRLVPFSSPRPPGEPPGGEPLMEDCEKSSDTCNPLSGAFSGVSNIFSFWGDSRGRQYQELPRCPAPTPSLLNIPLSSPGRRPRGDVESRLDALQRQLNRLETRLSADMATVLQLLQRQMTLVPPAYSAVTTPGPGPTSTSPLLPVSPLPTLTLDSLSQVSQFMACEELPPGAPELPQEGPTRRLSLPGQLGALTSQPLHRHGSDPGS

[11] = Volume of distribution at steady state in Sprague-Dawley rat; format: ADME, organism-based; details: in vivo, read-out: Vdss
[12] = Metabolic stability in human liver microsomes assessed as compound remaining at 1 uM after 15 mins; format: ADME; details: read-out: Stability
Method in brief: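 Compound incubated with human liver microsomes for 15 min. Read-out is percent parent remaining.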

[13] = molecular target: Voltage-gated L-type calcium channel (Rattus norvegicus, UniProt P22002+Q02485+P27732); experiment: Binding affinity to rat L-type calcium channel at 1 uM
[14] = Oral bioavailability in Sprague-Dawley rat at 10 mg/kg; format: ADME, organism-based; details: in vivo
[15] = Half life in Sprague-Dawley rat at 1 mg/kg, iv; format: ADME, organism-based; details: in vivo
[16] = Apparent permeability across basolateral to apical side in human Caco2 cells at 10 uM […] by LC/MS/MS analysis; format: ADME, cell-based; details: Caco-2; method in brief: as §1
Rattus norvegicus [17] = experiment: Ex vivo histamine H3 receptor occupancy in Sprague-Dawley rat striatum at 3 mg/kg, po measured at 1 hr by autoradiographic analysis; format: functional
Method in brief: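 After a 3 mg/kg oral dose in rats, ex vivo H3 receptor occupancy was determined by autoradiography at 1 h. Values are mean ± SD.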

[18] = Clearance in Sprague-Dawley rat; format: ADME, organism-based; details: in vivo
Canis familiaris [19] = species: Canis familiaris; experiment: Toxicity in dog assessed as phospholipidosis; format: organism-based, Canis lupus familiaris; details: in vivo
Rattus norvegicus [20] = experiment: Ex vivo histamine H3 receptor occupancy in Sprague-Dawley rat striatum assessed as maximum plasma concentration required to cause >80% receptor occupancy at 10 mg/kg, sc; format: functional; method in brief: as §3
[21] = Tmax in po dosed human; format: ADME, organism-based; details: in vivo; method in brief: as §2
Cytochrome P450 1A2 = molecular target: T1, Cytochrome P450 1A2 (Homo sapiens, UniProt P05177); experiment: Inhibition of CYP1A2 (unknown origin); format: ADME
T1 sequence (P05177 whole entry): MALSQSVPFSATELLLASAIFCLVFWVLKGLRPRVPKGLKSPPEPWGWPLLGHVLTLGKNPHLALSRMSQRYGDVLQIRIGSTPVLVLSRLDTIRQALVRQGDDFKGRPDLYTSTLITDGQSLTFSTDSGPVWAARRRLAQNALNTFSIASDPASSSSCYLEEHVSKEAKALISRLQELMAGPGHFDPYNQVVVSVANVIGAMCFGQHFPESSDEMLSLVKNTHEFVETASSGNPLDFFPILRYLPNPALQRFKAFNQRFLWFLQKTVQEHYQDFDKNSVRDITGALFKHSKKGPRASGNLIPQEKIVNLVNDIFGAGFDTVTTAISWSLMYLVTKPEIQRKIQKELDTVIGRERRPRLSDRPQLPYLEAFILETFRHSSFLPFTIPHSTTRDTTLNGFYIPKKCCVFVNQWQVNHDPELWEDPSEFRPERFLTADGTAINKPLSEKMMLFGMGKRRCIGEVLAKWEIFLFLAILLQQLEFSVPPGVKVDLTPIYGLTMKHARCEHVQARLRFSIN
Method in brief: (§4)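 CYP1A2, 2C9, 2C19, 2D6 and 3A4 inhibition measured and reported as IC₅₀ (μM).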

Rattus norvegicus [22] = experiment: Toxicity in Sprague-Dawley rat assessed as effect on rapid eye movement sleep at 10 mg/kg, sc administered during light sleep phase measured over first 6 hrs post-treatment; format: organism-based; details: in vivo
Cytochrome P450 2C19 = Cytochrome P450 2C19 (Homo sapiens, UniProt P33261); experiment: Inhibition of CYP2C19 (unknown origin); format: ADME; method in brief: as §4
Sequence of Cytochrome P450 2C19 (P33261 whole entry): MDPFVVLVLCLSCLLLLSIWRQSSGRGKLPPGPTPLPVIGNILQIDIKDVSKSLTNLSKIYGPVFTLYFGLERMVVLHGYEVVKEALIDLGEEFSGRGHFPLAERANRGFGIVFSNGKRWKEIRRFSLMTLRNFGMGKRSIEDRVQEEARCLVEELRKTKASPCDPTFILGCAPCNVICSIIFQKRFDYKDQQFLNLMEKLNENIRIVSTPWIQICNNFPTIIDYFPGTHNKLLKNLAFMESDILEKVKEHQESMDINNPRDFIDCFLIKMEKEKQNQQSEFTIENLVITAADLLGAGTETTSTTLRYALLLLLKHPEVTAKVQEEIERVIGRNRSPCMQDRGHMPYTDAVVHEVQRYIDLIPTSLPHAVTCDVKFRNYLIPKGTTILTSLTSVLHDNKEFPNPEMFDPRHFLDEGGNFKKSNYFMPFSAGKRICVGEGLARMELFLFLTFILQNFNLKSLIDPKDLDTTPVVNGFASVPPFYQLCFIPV

Rattus norvegicus [23] = experiment: Toxicity in rat assessed as induction of mild and sporadic salivation at 250 mg/kg, po administered up to 28 days; format: organism-based; details: in vivo, 672 h
Method in brief: (§5)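 Rats dosed orally at up to 250 mg/kg daily for up to 28 days. Monitored for clinical signs (salivation, activity), body weight, food consumption and clinical pathology; NOAEL derived.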

Cytochrome P450 3A4 = Cytochrome P450 3A4 (Homo sapiens, UniProt P08684); experiment: Inhibition of CYP3A4 (unknown origin); format: ADME; method in brief: as §4
Sequence of Cytochrome P450 3A4 (P08684 whole entry): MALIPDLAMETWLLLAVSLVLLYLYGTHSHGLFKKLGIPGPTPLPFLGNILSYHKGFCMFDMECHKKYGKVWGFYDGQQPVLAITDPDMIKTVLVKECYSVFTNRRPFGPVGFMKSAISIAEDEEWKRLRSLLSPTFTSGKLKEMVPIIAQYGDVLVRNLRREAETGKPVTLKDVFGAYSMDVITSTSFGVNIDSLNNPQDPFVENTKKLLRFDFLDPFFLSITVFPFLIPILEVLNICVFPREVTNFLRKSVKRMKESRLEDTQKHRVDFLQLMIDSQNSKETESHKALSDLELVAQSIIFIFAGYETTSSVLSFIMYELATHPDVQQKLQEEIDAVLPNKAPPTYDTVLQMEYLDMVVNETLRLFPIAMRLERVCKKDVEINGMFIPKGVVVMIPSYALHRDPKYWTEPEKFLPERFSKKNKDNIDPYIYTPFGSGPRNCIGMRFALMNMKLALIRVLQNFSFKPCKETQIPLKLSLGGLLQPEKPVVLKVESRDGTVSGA

Rattus norvegicus [24] = experiment: Toxicity in rat assessed as clinical pathology alteration at 250 mg/kg, po administered up to 28 days; format: organism-based; details: in vivo, 672 h; method in brief: as §5
Cytochrome P450 2C9 = Cytochrome P450 2C9 (Homo sapiens, UniProt P11712); experiment: Inhibition of CYP2C9 (unknown origin); format: ADME; method in brief: as §4
Sequence of Cytochrome P450 2C9 (P11712 whole entry): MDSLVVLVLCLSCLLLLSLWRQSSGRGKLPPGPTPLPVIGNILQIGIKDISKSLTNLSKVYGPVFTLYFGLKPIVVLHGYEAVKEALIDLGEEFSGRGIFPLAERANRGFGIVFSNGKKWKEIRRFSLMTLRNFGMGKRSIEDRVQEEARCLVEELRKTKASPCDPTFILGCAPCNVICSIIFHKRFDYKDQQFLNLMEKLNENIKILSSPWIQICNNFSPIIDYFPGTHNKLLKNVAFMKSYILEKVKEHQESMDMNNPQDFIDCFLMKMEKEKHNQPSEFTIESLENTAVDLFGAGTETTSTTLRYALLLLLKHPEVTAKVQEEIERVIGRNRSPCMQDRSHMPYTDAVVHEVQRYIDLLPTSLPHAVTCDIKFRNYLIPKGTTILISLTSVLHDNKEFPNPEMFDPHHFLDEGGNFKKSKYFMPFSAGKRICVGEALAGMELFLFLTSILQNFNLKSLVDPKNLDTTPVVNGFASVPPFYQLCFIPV

[25] = Plasma protein binding in human; format: ADME, cell-free; details: read-out: PPB (converted)
Rattus norvegicus [26] = experiment: Toxicity in rat assessed as decrease in body weight at 250 mg/kg, po administered up to 28 days; format: organism-based; details: in vivo, 672 h; method in brief: as §5
[27] = Toxicity in po dosed rat administered up to 28 days; format: organism-based; details: in vivo; method in brief: as §5
Rattus norvegicus [28] = experiment: Wake-promoting activity in Sprague-Dawley rat assessed as increase in time spent awake at 10 mg/kg, sc administered during light sleep phase measured over first 6 hrs post-treatment; format: functional
Method in brief: (§6)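 Rats treated during the light sleep phase. Time awake, NREM and REM sleep duration scored over the first 6 h post-treatment.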

Rattus norvegicus [29] = experiment: Toxicity in rat assessed as decrease in locomotor activity at 250 mg/kg, po administered up to 28 days; format: organism-based; details: in vivo, 672 h; method in brief: as §5
Homo sapiens [30] = species: Homo sapiens; experiment: Toxicity in human assessed as insomnia; format: organism-based; details: in vivo
Rattus norvegicus [31] = experiment: Wake-promoting activity in Sprague-Dawley rat assessed as decrease in non-rapid eye movement sleep duration at 10 mg/kg, sc administered during light sleep phase measured over first 6 hrs post-treatment; format: functional, organism-based; method in brief: as §6
Rattus norvegicus [32] = experiment: Toxicity in Sprague-Dawley rat assessed as increase in locomotor activity at 10 mg/kg, sc; format: organism-based; details: in vivo
Mus musculus = species: Mus musculus; experiment: Toxicity in mouse; format: organism-based; details: in vivo
Histamine H3 receptor = Histamine H3 receptor (Homo sapiens, UniProt Q9Y5N1); experiment: Displacement of N-[3H]methylhistamine from human histamine H3 receptor expressed in human SK-N-MC cells after 45 mins; format: cell-based
Sequence of Histamine H3 receptor (Q9Y5N1 whole entry): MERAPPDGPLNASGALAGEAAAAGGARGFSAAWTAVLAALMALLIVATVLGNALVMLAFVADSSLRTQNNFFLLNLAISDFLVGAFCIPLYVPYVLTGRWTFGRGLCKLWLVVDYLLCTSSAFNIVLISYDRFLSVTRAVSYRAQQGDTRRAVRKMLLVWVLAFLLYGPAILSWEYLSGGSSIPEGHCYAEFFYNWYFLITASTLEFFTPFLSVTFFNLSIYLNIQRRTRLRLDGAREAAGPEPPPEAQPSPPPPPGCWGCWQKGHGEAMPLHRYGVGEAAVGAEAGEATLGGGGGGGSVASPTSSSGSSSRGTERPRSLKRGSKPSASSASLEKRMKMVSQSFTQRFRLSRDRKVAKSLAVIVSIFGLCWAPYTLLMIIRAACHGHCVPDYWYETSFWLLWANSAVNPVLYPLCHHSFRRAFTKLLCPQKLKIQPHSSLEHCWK

Rattus norvegicus [33] = experiment: Toxicity in rat assessed as decrease in food consumption at 250 mg/kg, po administered up to 28 days; format: organism-based; details: in vivo, 672 h; method in brief: as §5
Cytochrome P450 2D6 = Cytochrome P450 2D6 (Homo sapiens, UniProt P10635); experiment: Inhibition of CYP2D6 (unknown origin); format: ADME; method in brief: as §4
Sequence of Cytochrome P450 2D6 (P10635 whole entry): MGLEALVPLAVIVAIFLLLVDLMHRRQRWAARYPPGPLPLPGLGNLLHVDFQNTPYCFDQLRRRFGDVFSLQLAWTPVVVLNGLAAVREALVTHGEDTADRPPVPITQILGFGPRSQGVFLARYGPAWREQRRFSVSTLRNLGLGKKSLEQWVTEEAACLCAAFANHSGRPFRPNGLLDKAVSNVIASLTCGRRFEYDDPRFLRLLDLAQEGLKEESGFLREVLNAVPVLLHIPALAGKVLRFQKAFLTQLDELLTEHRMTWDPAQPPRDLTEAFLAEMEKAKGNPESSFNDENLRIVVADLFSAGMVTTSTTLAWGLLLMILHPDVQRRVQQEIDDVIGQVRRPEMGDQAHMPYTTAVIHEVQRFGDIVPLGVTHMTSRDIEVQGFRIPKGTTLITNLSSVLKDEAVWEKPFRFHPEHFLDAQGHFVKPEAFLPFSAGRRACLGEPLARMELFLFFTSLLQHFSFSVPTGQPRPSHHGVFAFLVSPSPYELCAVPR

[34] = Elimination half life in human at 2 mg; format: ADME, organism-based; details: in vivo, read-out: beta t1/2 (converted)
Method in brief: (§7)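 Mean elimination half-life determined in human dose groups receiving 2 mg and 5 mg.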

[35] = Elimination half life in human at 5 mg; format: ADME, organism-based; details: in vivo, read-out: beta t1/2 (converted); method in brief: as §7
Canis familiaris [36] = experiment: Toxicity in dog at 10 to 75 mg/kg/day administered for 5 days; format: organism-based, Canis lupus familiaris; details: in vivo, 120 h

## Cl.O=C(c1ccc(CN2CCOCC2)cc1)N1CCN(C2CC2)CC1
Homo sapiens [1]
  Activity: 200 ng/mL
[2]
  Papp A→B at 1 h, 10 µM: 108 ×10⁻⁶ cm/s
[3]
  remaining at 0.25 h, 1 µM: 44.1%
Rattus norvegicus [4]
  Activity: Non-toxic
[5]
  half-life: 13.9 h
Rattus norvegicus [6]
  Activity: Non-toxic
Rattus norvegicus [7]
  Occ: >80%
[8]
  concentration at 1 h: 2540 nM
[9]
  inhibition (INH): Not Active
[10]
  IC50: > 10 µM
[11]
  Vd: 1.7 L/kg
[12]
  remaining at 0.25 h, 1 µM: 96.1%
[13]
  Activity: Not Active
[14]
  bioavailability: 112%
[15]
  half-life: 0.9 h
[16]
  Papp B→A at 10 µM: 37.8 ×10⁻⁶ cm/s
Rattus norvegicus [17]
  Occ: 58%
[18]
  clearance: 21.6 mL/min/kg
Canis familiaris [19]
  Activity: Non-toxic
Rattus norvegicus [20]
  Activity: 1933 ng/mL
[21]
  Tmax: 0.5 h

## CC(C)N1CCN(C(=O)c2ccc(CN3CCOCC3)cc2)CC1.O=C(O)/C=C\C(=O)O
Cytochrome P450 1A2
  IC50: > 40 µM
Rattus norvegicus [22]
  Activity: Non-toxic
Cytochrome P450 2C19
  IC50: > 40 µM
Rattus norvegicus [23]
  Activity: Toxic
[2]
  Papp A→B at 1 h, 10 µM: 22.4 ×10⁻⁶ cm/s
Cytochrome P450 3A4
  IC50: > 40 µM
Rattus norvegicus [24]
  Activity: Toxic
Cytochrome P450 2C9
  IC50: > 40 µM
[25]
  fraction unbound: 0.876
Rattus norvegicus [26]
  Activity: Toxic
[27]
  NOAEL at 672 h: 25 mg/kg/day
Rattus norvegicus [28]
  Time: 1 h
[8]
  concentration at 1 h: 5370 nM
Rattus norvegicus [29]
  Activity: Toxic
Homo sapiens [30]
  Activity: Toxic
[10]
  IC50: > 10 µM
[11]
  Vd: 3.6 L/kg
[12]
  remaining at 0.25 h, 1 µM: 65%
Rattus norvegicus [31]
  Activity: Active
Rattus norvegicus [32]
  Activity: Non-toxic
[13]
  Activity: Not Active
Mus musculus
  Activity: Non-toxic
[14]
  bioavailability: 62%
[15]
  half-life: 3.2 h
[16]
  Papp B→A at 10 µM: 20.9 ×10⁻⁶ cm/s
Rattus norvegicus [17]
  Occ: 86%
Histamine H3 receptor
  Ki: 0.0025 µM
Rattus norvegicus [33]
  Activity: Toxic
Cytochrome P450 2D6
  IC50: > 40 µM
[34]
  half-life: 49.1 h
[18]
  clearance: 12.8 mL/min/kg
[35]
  half-life: 56.1 h
Canis familiaris [36]
  Activity: Non-toxic

## CC(C)N1CCN(C(=O)c2ccc(CN3CCC(F)CC3)cc2)CC1
[3]
  remaining at 0.25 h, 1 µM: 50%
[8]
  concentration at 1 h: 1820 nM
[11]
  Vd: 29.2 L/kg
[12]
  remaining at 0.25 h, 1 µM: 84.8%
[14]
  bioavailability: 17%
[15]
  half-life: 7.6 h
Rattus norvegicus [17]
  Occ: 92%
Histamine H3 receptor
  Ki: 0.0015 µM
[18]
  clearance: 44.2 mL/min/kg
